M4 antag: human M4 muscarinic receptor antagonists, primary screen, CHO cells, Fluo-8 calcium fluorescence. Muscarinic acetylcholine receptor M4 (Homo sapiens), P08173. CHO-hM4 cells, ACh EC80. inhibition, % at 3 µM. hit rate 0.73% among 360,000;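 active = inhibition above its plate's cutoff, the mean inhibition of sample wells plus 3 SD, cut at about 27% in these data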
M4 ag: human M4 muscarinic receptor agonists, primary screen, CHO-K1 cells, Fluo-8 calcium fluorescence; Muscarinic acetylcholine receptor M4 (Homo sapiens), P08173; hit rate 0.14% among 360,000; activation, % at 3 µM; CHO-K1 hM4/Gqi5; vehicle 0%, full acetylcholine response 100%;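 active = activation above the run mean over all test wells plus 3 SD, cut at about 32% in these data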;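 note: peak over basal fluorescence ratio per well then scaled between controls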
CHRM4 PAM: human M4 muscarinic receptor positive allosteric modulators, primary screen, CHO-K1 cells, Fluo-8 calcium fluorescence; Muscarinic acetylcholine receptor M4 (Homo sapiens), P08173; CHO-K1 hM4/Gqi5, ACh EC20; 0% = ACh EC20, 100% = maximal ACh; activation, % at 3 µM; hit rate 0.4% among 360,000;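 active = activation above its plate's cutoff, the mean activation of sample wells plus 3 SD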
CHRM5 antagonist: human M5 muscarinic receptor antagonists, primary screen, CHO cells, Fluo-8 calcium fluorescence | inhibition, % at 3 µM | hit rate 0.59% among 360,000 | AID 624040, 2012 | Muscarinic acetylcholine receptor M5 (Homo sapiens), P08912 | CHO-hM5 cells, ACh EC80;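 active = inhibition above a per-plate cutoff, the mean of that plate's test compounds plus 3 SD, cut at about 27% in these data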
Target sequence (P08912 whole entry, looked up): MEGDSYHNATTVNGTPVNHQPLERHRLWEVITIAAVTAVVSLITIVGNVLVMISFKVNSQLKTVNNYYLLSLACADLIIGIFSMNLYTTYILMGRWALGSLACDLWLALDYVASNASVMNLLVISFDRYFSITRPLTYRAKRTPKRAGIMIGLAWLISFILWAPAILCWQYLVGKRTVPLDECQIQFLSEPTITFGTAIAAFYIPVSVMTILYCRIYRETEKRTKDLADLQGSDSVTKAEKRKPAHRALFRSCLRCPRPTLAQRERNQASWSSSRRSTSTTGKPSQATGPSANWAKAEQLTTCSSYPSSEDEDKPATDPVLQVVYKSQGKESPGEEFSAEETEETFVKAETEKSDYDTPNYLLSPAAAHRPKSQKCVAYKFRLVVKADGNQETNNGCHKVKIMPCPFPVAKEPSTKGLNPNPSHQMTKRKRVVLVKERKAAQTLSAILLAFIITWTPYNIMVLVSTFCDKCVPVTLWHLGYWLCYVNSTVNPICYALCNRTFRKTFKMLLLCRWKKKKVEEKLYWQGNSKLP
M5 PAM: human M5 muscarinic receptor positive allosteric modulators, primary screen, CHO-K1 cells, Fluo-8 calcium fluorescence. AID 624038, 2012. CHO-K1 hM5, ACh EC20 PAM; 0% = ACh EC20, 100% = ACh EC100. Muscarinic acetylcholine receptor M5 (Homo sapiens), P08912. activation, % at 3 µM. hit rate 0.3% among 360,000;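 active = activation above the run cutoff, the mean activation of all test compounds plus 3 SD, cut at about 18% in these data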
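Replicates: One well per compound, no replicates | System: Human M5 receptor in CHO-K1 cells | Benchmarks: Low control EC20 acetylcholine (0%), high control EC100 acetylcholine (100%) | Probe or stimulus: Acetylcholine, EC20 level | Times: Fluo-8 loading 80 min at 37 °C plus 30 min room temperature | Signal: Intracellular calcium via Fluo-8 fluorescence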
M5 ag: human M5 muscarinic receptor agonists, primary screen, CHO-K1 cells, Fluo-8 calcium fluorescence; Muscarinic acetylcholine receptor M5 (Homo sapiens), P08912; CHO-K1 hM5 cells; 0% DMSO wells, 100% maximal acetylcholine response; activation, % at 3 µM; hit rate 0.19% among 360,000;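 active = activation above the run's mean over test compounds plus 3 SD, cut at about 23% in these data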;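 note: signal is peak over basal fluorescence ratio across the kinetic read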
A number is an active result; – = inactive. In the library only some 1.8% were active in any assay of this set; here they are far more common.

SMILES	M4 antag	M4 ag	CHRM4 PAM	CHRM5 antagonist	M5 PAM	M5 ag
Cc1ccc(NC(=O)COc2ccc(N(C)C(=O)C(C)(C)C)cc2)cc1S(=O)(=O)N1CCCCC1	–	–	–	–	–	–
Cc1ccnc(SCC(=O)NC2CCCCCC2)n1	–	–	–	–	–	–
CCc1nn(C)c(N)c1C	–	–	–	–	–	–
Cc1c(C=O)c2ccccn2c1C(=O)c1ccccc1Cl	55	–	–	–	–	–
Nc1ccc2ccc(O)cc2c1	–	–	–	–	–	–
O=S(=O)(c1ccc(NC(=S)NCc2cccnc2)cc1)N1CCCCC1	38	–	–	–	–	–
O=C1CCCN1CCCNS(=O)(=O)c1cccs1	–	–	–	–	–	–
CCN(CC)CC(=O)NCC1(c2ccccc2)CCCC1	38.6	–	–	–	–	–
COc1ccc(Cl)cc1N(CC(=O)NC(C)(C)C)S(=O)(=O)c1ccc(C)c([N+](=O)[O-])c1	–	–	22	–	–	–
CN(C)C/C=C/C(O)(c1ccccc1)c1ccccc1	55.0	–	–	45.1	–	–
Cc1ccc(C(=O)N2CCN(c3ccc(NC(=S)NC(=O)Cc4ccccc4)cc3)CC2)cc1	–	–	–	29	–	–
N#C/C(=N/Nc1ccccc1[N+](=O)[O-])C(N)=S	–	–	–	29	–	–
C1=C(c2ccc(-c3ccccc3)cc2)Nc2ncnn2C1c1ccco1 (stereo unspecified)	27	62	–	–	–	53
Cc1cc(C(=O)N2CCC2(C)C(=O)O)c(C)o1 (stereo unspecified)	–	–	18	–	–	–
CN(C)S(=O)(=O)c1cccc(NC(=O)c2cc(-c3cccs3)nc3ccccc23)c1	31	–	–	–	–	–
CC1(C)N=C(SCC(=O)Nc2ccc(Cl)cc2Cl)C(c2ccccc2)=N1	–	–	–	–	–	–
O=C(Nc1ccc(F)cc1)c1cc(S(=O)(=O)Nc2ccc(F)cc2)cs1	–	–	–	32	–	–
COc1ccc(NC(=O)N(C)C[C@@H]2OCc3cn(nn3)CCCC(=O)N([C@H](C)CO)C[C@H]2C)cc1	–	–	–	–	–	–
CCCCN1/C(=C/c2ccc3ccccc3[n+]2CC)Sc2ccccc21	–	–	–	38.6	–	–
COc1ccc(N(C)S(=O)(=O)c2cccc(C(=O)OCC(=O)c3c(N)n(C)c(=O)n(C)c3=O)c2)cc1	38	–	–	–	–	–
CCOc1ccccc1N(C)C(=O)Cn1ncc2c([nH]c3ccc(C)cc32)c1=O	–	–	–	–	–	–
COCCCn1c(SCC(=O)NC(C)C)nnc1-c1ccccc1	–	–	–	–	19	–
O=C(NCCCN1CCCC1=O)C(=O)NCC1OCCCN1S(=O)(=O)c1ccccc1 (stereo unspecified)	–	–	–	–	–	–
C[C@@H]1NC(=O)c2cc([N+](=O)[O-])cc(I)c2NCCCC[C@@H](C(N)=O)NC(=O)[C@H](CCC(=O)O)NC1=O	–	–	–	–	–	–
CCn1c(=O)c(=O)[nH]c2cc(C(=O)NC3CC3)ccc21	–	–	–	–	–	–
CN1C[C@@H]2C(c3ccccc3)C3(c4ccccc4)CC2(C3)[C@H]1c1ccccc1 (stereo partly specified)	45	–	–	–	–	–

Screening data deposited in PubChem by The Scripps Research Institute Molecular Screening Center.
